Values after ≈ are worked out from the molar mass of the structure shown.
How the values were obtained:
Klebsiella pneumoniae [1] = experiment: Antibacterial activity against ESBL positive Klebsiella pneumoniae ATCC 700603 after 24 hrs by resazurin dye based microdilution assay; type: functional; settings: Klebsiella pneumoniae, 700603, 24 h
In short: (§1)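 MIC taken as the lowest concentration giving visible inhibition and/or by resazurin (1 mg/mL). Gentamicin was the control. Run in duplicate, repeated at least three times.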

Klebsiella pneumoniae [2] = experiment: Antibacterial activity against carbapenemase positive Klebsiella pneumoniae BAA 1705 after 24 hrs by resazurin dye based microdilution assay; type: functional; settings: BAA 1705, 24 h; in short: as §1
Leishmania panamensis = experiment: Antileshmanial activity against EpiR/GFP fused Leishmania panamensis MHOM/CO/87/UA140 intracellular amastigotes infected in human […] cells after 72 hrs by flow cytometric method; type: functional, cell-based; settings: MHOM/CO/87/UA140, 72 h
In short: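 PMA-treated U-937 cells (3 × 10^5 cells/mL) infected with stationary-phase GFP L. panamensis promastigotes (15:1), 3 h at 34 °C, then washed. After 24 h, compounds added at 50, 12.5, 3.125 and 0.78 µg/mL for 72 h at 37 °C. EC50 by Probit; triplicate, two experiments.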

Candida albicans [3] = experiment: Antifungal activity against Candida albicans ATCC 10231 incubated for 48 hrs under dark condition by broth microdilution method; type: functional; settings: ATCC 10231, 48 h
In short: (§2)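 CLSI M27-A3 broth microdilution in RPMI-1640, DMSO ≤1%, compounds at 250-0.98 µg/mL final. Inoculum 1-5 × 10^3 CFU/mL. Incubated 48 h at 30 °C in a moist dark chamber, read at OD405. MIC80 and MIC50 taken from % inhibition dose-response curves (mean ± SEM, triplicate). Amphotericin B was the positive control.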

Cryptococcus neoformans [4] = experiment: Antifungal activity against Cryptococcus neoformans ATCC 32264 incubated for 48 hrs under dark condition by broth microdilution method; type: functional; settings: ATCC 32264, 48 h; in short: as §2
Candida albicans [5] = experiment: Growth inhibition of Candida albicans ATCC 10231 at 250 ug/ml incubated for 48 hrs under dark condition by broth microdilution method relative to control; type: functional; settings: ATCC 10231, 48 h, read-out: GI
In short: (§3)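 CLSI M27-A3 broth microdilution in RPMI-1640, DMSO ≤1%. Inoculum 1-5 × 10^3 CFU/mL. Incubated 48 h at 30 °C, dark. % inhibition = 100 − (OD405 test − sterility control)/(OD405 growth control − sterility control), with growth and sterility control wells. Triplicate.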

Candida albicans [6] = experiment: Growth inhibition of Candida albicans ATCC 10231 at 125 ug/ml incubated for 48 hrs under dark condition by broth microdilution method relative to control; type: functional; settings: ATCC 10231, 48 h, read-out: GI; in short: as §3
Candida albicans [7] = experiment: Growth inhibition of Candida albicans ATCC 10231 at 62.5 ug/ml incubated for 48 hrs under dark condition by broth microdilution method relative to control; type: functional; settings: ATCC 10231, 48 h, read-out: GI; in short: as §3
Candida albicans [8] = experiment: Growth inhibition of Candida albicans ATCC 10231 at 31.25 ug/ml incubated for 48 hrs under dark condition by broth microdilution method relative to control; type: functional; settings: ATCC 10231, 48 h, read-out: GI; in short: as §3
Candida albicans [9] = experiment: Growth inhibition of Candida albicans ATCC 10231 at 15.62 ug/ml incubated for 48 hrs under dark condition by broth microdilution method relative to control; type: functional; settings: ATCC 10231, 48 h, read-out: GI; in short: as §3
Candida albicans [10] = experiment: Growth inhibition of Candida albicans ATCC 10231 at 7.8 ug/ml incubated for 48 hrs under dark condition by broth microdilution method relative to control; type: functional; settings: ATCC 10231, 48 h, read-out: GI; in short: as §3
Candida albicans [11] = experiment: Growth inhibition of Candida albicans ATCC 10231 at 3.4 ug/ml incubated for 48 hrs under dark condition by broth microdilution method relative to control; type: functional; settings: ATCC 10231, 48 h, read-out: GI
Cryptococcus neoformans [12] = experiment: Growth inhibition of Cryptococcus neoformans ATCC 32264 at 250 ug/ml incubated for 48 hrs under dark condition by broth microdilution method relative to control; type: functional; settings: ATCC 32264, 48 h, read-out: GI; in short: as §3
Cryptococcus neoformans [13] = experiment: Growth inhibition of Cryptococcus neoformans ATCC 32264 at 125 ug/ml incubated for 48 hrs under dark condition by broth microdilution method relative to control; type: functional; settings: ATCC 32264, 48 h, read-out: GI; in short: as §3
Cryptococcus neoformans [14] = experiment: Growth inhibition of Cryptococcus neoformans ATCC 32264 at 62.5 ug/ml incubated for 48 hrs under dark condition by broth microdilution method relative to control; type: functional; settings: ATCC 32264, 48 h, read-out: GI; in short: as §3
Cryptococcus neoformans [15] = experiment: Growth inhibition of Cryptococcus neoformans ATCC 32264 at 31.25 ug/ml incubated for 48 hrs under dark condition by broth microdilution method relative to control; type: functional; settings: ATCC 32264, 48 h, read-out: GI; in short: as §3
Cryptococcus neoformans [16] = experiment: Growth inhibition of Cryptococcus neoformans ATCC 32264 at 15.62 ug/ml incubated for 48 hrs under dark condition by broth microdilution method relative to control; type: functional; settings: ATCC 32264, 48 h, read-out: GI; in short: as §3
Cryptococcus neoformans [17] = experiment: Growth inhibition of Cryptococcus neoformans ATCC 32264 at 7.8 ug/ml incubated for 48 hrs under dark condition by broth microdilution method relative to control; type: functional; settings: ATCC 32264, 48 h, read-out: GI; in short: as §3
Cryptococcus neoformans [18] = experiment: Growth inhibition of Cryptococcus neoformans ATCC 32264 at 3.4 ug/ml incubated for 48 hrs under dark condition by broth microdilution method relative to control; type: functional; settings: ATCC 32264, 48 h, read-out: GI
Staphylococcus aureus [19] = experiment: Antibacterial activity against methicillin-sensitive Staphylococcus aureus ATCC 25923 after 24 hrs by resazurin dye based microdilution assay; type: functional; settings: ATCC 25923, 24 h; in short: as §1
Staphylococcus aureus [20] = experiment: Antibacterial activity against methicillin-resistant Staphylococcus aureus ATCC 43300 after 24 hrs by resazurin dye based microdilution assay; type: functional; settings: ATCC 43300, 24 h
In short: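 Broth microdilution in Mueller Hinton broth, inoculum 5 × 10^5 – 8 × 10^5. Compound stocks diluted in MHB with 5% DMSO and 0.1% Tween 80. Incubation 24 h at 35-37 °C. MIC is the lowest concentration with visible growth inhibition and/or by resazurin (1 mg/mL) read-out. Gentamicin as control. Run in duplicate, replicated at least three times.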

Staphylococcus aureus [21] = experiment: Antibacterial activity against vancomycin-intermediate Staphylococcus aureus after 24 hrs by resazurin dye based microdilution assay; type: functional; in short: as §1
Escherichia coli = experiment: Antibacterial activity against Escherichia coli ATCC 25922 after 24 hrs by resazurin dye based microdilution assay; type: functional; settings: ATCC 25922, 24 h; in short: as §1
Pseudomonas aeruginosa = experiment: Antibacterial activity against Pseudomonas aeruginosa ATCC 27853 after 24 hrs by resazurin dye based microdilution assay; type: functional; settings: ATCC 27853, 24 h; in short: as §1
Neisseria gonorrhoeae = experiment: Antibacterial activity against beta lactamase positive Neisseria gonorrhoeae ATCC 31426 by oxidase test; type: functional
In short: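 Agar dilution MIC on GC agar with 1% isovitalex containing increasing compound concentrations. Plates inoculated with about 1×10^4 CFU (5 µL). MIC is the lowest concentration that inhibited growth, with growth confirmed by oxidase test. Run in duplicate, repeated at least three times.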

Plasmodium falciparum = experiment: Antiplasmodial activity against chloroquine-sensitive Plasmodium falciparum 3D7 assessed as reduction in parasitic LDH activity after 48 hrs by Malstat reagent based […] method; type: functional; settings: 3D7, 48 h
In short: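 Unsynchronized P. falciparum 3D7 at 0.5% parasitemia and 1% hematocrit in RPMI with 3% Albumax II. Exposed to 100, 25, 6.25 and 1.56 µg/mL for 48 h at 37 °C under 90% N2/5% CO2/5% O2. After three freeze-thaw cycles, LDH measured with Malstat and NBT/PES, 1 h in the dark, read at 650 nm. IC50 by Probit; triplicate, ≥2 experiments.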

U-937 = experiment: Cytotoxicity against human U937 cells after 72 hrs by MTT assay; type: cell-based; settings: u-937, 72 h
In short: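 Exponentially growing U-937 at 1 × 10^5 cells/mL in RPMI-1640 with 10% FBS were exposed to 200, 50, 12.5 and 3.125 µg/mL for 72 h at 37 °C, 5% CO2. MTT for 3 h, stopped with isopropanol/SDS, formazan read at 570 nm, blank-corrected. LC50 by Probit from % viability against untreated cells. Triplicate, at least two independent experiments.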

Trypanosoma cruzi = experiment: Antitrypanosomal activity against Trypanosoma cruzi Tulahuen intracellular amastigote harboring LacZ infected in human U937 cells after 72 hrs by CPRG/Nonidet reagent based spectrophotometric method; type: functional, cell-based; settings: U-937, 72 h
In short: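 U-937 cells at 2.5 × 10^5 cells/mL in RPMI-1640 with 10% serum and 0.1 µg/mL PMA were infected with β-galactosidase-transfected Tulahuen epimastigotes at 5 parasites per cell. Infected cells were exposed to 50, 12.5, 3.125 and 0.78 µg/mL for 72 h. CPRG (100 uM) and 0.1% Nonidet P-40 were added for 3 h, read at 570 nm. EC50 by Probit. Triplicate, at least two experiments; benznidazole as reference.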

SMILES	MIC (Klebsiella pneumoniae [1])	MIC (Klebsiella pneumoniae [2])	EC50 (Leishmania panamensis)	MIC50 (Candida albicans [3])	MIC80 (Candida albicans [3])	MIC50 (Cryptococcus neoformans [4])	MIC80 (Cryptococcus neoformans [4])	inhibition of growth at 250 µg/mL (Candida albicans [5])	inhibition of growth at 125 µg/mL (Candida albicans [6])	inhibition of growth at 62.5 µg/mL (Candida albicans [7])	inhibition of growth at 31.25 µg/mL (Candida albicans [8])	inhibition of growth at 15.62 µg/mL (Candida albicans [9])	inhibition of growth at 7.8 µg/mL (Candida albicans [10])	inhibition of growth at 3.4 µg/mL (Candida albicans [11])	inhibition of growth at 250 µg/mL (Cryptococcus neoformans [12])	inhibition of growth at 125 µg/mL (Cryptococcus neoformans [13])	inhibition of growth at 62.5 µg/mL (Cryptococcus neoformans [14])	inhibition of growth at 31.25 µg/mL (Cryptococcus neoformans [15])	inhibition of growth at 15.62 µg/mL (Cryptococcus neoformans [16])	inhibition of growth at 7.8 µg/mL (Cryptococcus neoformans [17])	other results
Cc1ccc(C2=NN(C=O)C(c3cccc(Nc4ccnc5cc(Cl)ccc45)c3)C2)cc1 (stereo not given)	> 1000 µg/mL	> 1000 µg/mL	2.19 µg/mL (≈ 4.97 µM)	≥ 250 µg/mL	≥ 250 µg/mL	125 µg/mL (≈ 283 µM)	≥ 250 µg/mL	48.4%	28.5%	24.3%	23%	22.6%	13.7%	12.7%	76%	50.7%	44.5%	44.4%	43.6%	31.1%	inhibition of growth at 3.4 µg/mL (Cryptococcus neoformans [18]): 24.8%; MIC (Staphylococcus aureus [19]): > 1000 µg/mL; MIC (Staphylococcus aureus [20]): > 1000 µg/mL; MIC (Staphylococcus aureus [21]): > 1000 µg/mL; MIC (Escherichia coli): > 1000 µg/mL; MIC (Pseudomonas aeruginosa): > 1000 µg/mL; MIC (Neisseria gonorrhoeae): > 1000 µg/mL; EC50 (Plasmodium falciparum): 16.2 µg/mL (≈ 36.7 µM); LC50 (U-937): 1.3 µg/mL (≈ 2.95 µM); EC50 (Trypanosoma cruzi): 0.96 µg/mL (≈ 2.18 µM)
CC(=O)N1N=C(c2ccc(Cl)cc2)CC1c1cccc(Nc2ccnc3cc(Cl)ccc23)c1 (stereo not given)	> 1000 µg/mL	> 1000 µg/mL	5.53 µg/mL (≈ 11.6 µM)	≥ 250 µg/mL	≥ 250 µg/mL	125 µg/mL (≈ 263 µM)	250 µg/mL (≈ 526 µM)	40.9%	38.8%	22.5%	21.6%	20%	19.6%	14.7%	100%	53.4%	32.2%	28.1%	18.7%	26.7%	inhibition of growth at 3.4 µg/mL (Cryptococcus neoformans [18]): 11.1%; MIC (Staphylococcus aureus [19]): > 1000 µg/mL; MIC (Staphylococcus aureus [20]): > 1000 µg/mL; MIC (Staphylococcus aureus [21]): > 1000 µg/mL; MIC (Escherichia coli): > 1000 µg/mL; MIC (Pseudomonas aeruginosa): > 1000 µg/mL; MIC (Neisseria gonorrhoeae): > 1000 µg/mL; EC50 (Plasmodium falciparum): 26.3 µg/mL (≈ 55.4 µM); LC50 (U-937): 17 µg/mL (≈ 35.8 µM); EC50 (Trypanosoma cruzi): 6.57 µg/mL (≈ 13.8 µM)
CC(=O)N1N=C(c2ccc(C)cc2)CC1c1cccc(Nc2ccnc3cc(Cl)ccc23)c1 (stereo not given)	> 1000 µg/mL	> 1000 µg/mL	1.55 µg/mL (≈ 3.41 µM)	250 µg/mL (≈ 549 µM)	≥ 250 µg/mL	125 µg/mL (≈ 275 µM)	250 µg/mL (≈ 549 µM)	67.8%	46.2%	35.9%	32.2%	31.4%	20.6%	15.9%	100%	54.7%	42.9%	33.7%	29.6%	29.2%	inhibition of growth at 3.4 µg/mL (Cryptococcus neoformans [18]): 13.2%; MIC (Staphylococcus aureus [19]): > 1000 µg/mL; MIC (Staphylococcus aureus [20]): > 1000 µg/mL; MIC (Staphylococcus aureus [21]): > 1000 µg/mL; MIC (Escherichia coli): > 1000 µg/mL; MIC (Pseudomonas aeruginosa): > 1000 µg/mL; MIC (Neisseria gonorrhoeae): > 1000 µg/mL; EC50 (Plasmodium falciparum): 17.5 µg/mL (≈ 38.5 µM); LC50 (U-937): 4.4 µg/mL (≈ 9.67 µM); EC50 (Trypanosoma cruzi): 1.62 µg/mL (≈ 3.56 µM)

Source: ChEMBL document CHEMBL4038284, “Synthesis of novel quinoline-based 4,5-dihydro-1H-pyrazoles as potential anticancer, antifungal, antibacterial and antiprotozoal agents” (Eur J Med Chem, 2017)
